According to ChEMBL document CHEMBL2396521, “Development and characterization of glutamyl-protected N-hydroxyguanidines as reno-active nitric oxide donor drugs with therapeutic potential in acute renal failure” (J Med Chem, 2013):
Active and inactive are the calls of the source. No cut-off for these calls is given here.

Key:
Aorta [1] = experiment: Vasodilatory activity in Wistar rat endothelium-intact aorta assessed as reduction of acetylcholine-induced vasoconstriction; type: functional, tissue-based
Method in brief: (§1)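 Male Wistar rat aortic rings (~3 mm) in a myograph at 37 °C in oxygenated Krebs, stretched to 15 mN, with maximal contraction set by 60 mM KCl and endothelium checked with ACh. Precontracted rings received NHG as a single 100 μM dose or cumulatively at 1−100 μM. Parallel rings were exposed before and during dosing to L-NAME 200 μM, L-Arg 100 μM, Hb 10 μM or ODQ 50 μM.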

Aorta [2] = experiment: Vasodilatory activity in Wistar rat endothelium-intact aorta assessed as reversibility of reduction of acetylcholine-induced vasoconstriction in presence of ODQ; type: functional; design: concentration or dose not given beside the values
Rattus norvegicus [3] = species on record: Rattus norvegicus; experiment: Induction of NOx production in Wistar rat renal medullar homogenates at 100 uM after 1 hr by Griess test in presence of L-NAME; type: functional, tissue-based; details: Renal medulla
Method in brief: (§2)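 Crude homogenates of liver, renal cortex or renal medulla from freshly killed adult male Wistar rats, prepared in ice-cold HBSS with 1% Triton X. NHG at 100 μM was incubated for 1 h at 37 °C, with or without L-NAME (200 μM), then spun at 1000g and 4 °C. NOx (nitrite + nitrate) was measured by Griess assay. n = 4−5; paired t-tests.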

Rattus norvegicus [4] = species on record: Rattus norvegicus; experiment: Induction of NOx production in Wistar rat renal cortex homogenates at 100 uM after 1 hr by Griess test in presence of L-NAME; type: functional, tissue-based; method in brief: as §2
Liver [5] = experiment: Induction of NOx production in Wistar rat liver homogenates at 100 uM after 1 hr by Griess test; type: functional, tissue-based; method in brief: as §2
Liver [6] = experiment: Induction of NOx production in Wistar rat liver homogenates at 100 uM after 1 hr by Griess test in presence of L-NAME; type: functional, tissue-based; method in brief: as §2
Rattus norvegicus [7] = species on record: Rattus norvegicus; experiment: Induction of NOx production in Wistar rat renal medullar homogenates at 100 uM after 1 hr by Griess test; type: functional, tissue-based; details: Renal medulla; method in brief: as §2
[8] = Induction of xanthine/xanthine oxidase-mediated NOx production at 100 uM after 1 hr by Griess test in presence of allopurinol; type: physicochemical
Method in brief: (§3)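 Cell-free xanthine/xanthine oxidase (100 μM X / 100 mU XO) was made fresh daily in KPE buffer. NHG at 100 μM was incubated for 1 h at 37 °C, with or without allopurinol (100 μM), then centrifuged at 1000g and 4 °C. NOx was measured by Griess assay. n = 4−5; paired t-tests.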

[9] = Induction of xanthine/xanthine oxidase-mediated NOx production at 100 uM after 1 hr by Griess test; type: physicochemical; method in brief: as §3
Rattus norvegicus [10] = species on record: Rattus norvegicus; experiment: Induction of NOx production in Wistar rat renal cortex homogenates at 100 uM after 1 hr by Griess test; type: functional, tissue-based; method in brief: as §2
Aorta [11] = experiment: Vasodilatory activity in Wistar rat endothelium-intact aorta assessed as reduction of acetylcholine-induced vasoconstriction at 100 uM in presence of hemoglobin; type: functional, tissue-based; method in brief: as §1
Aorta [12] = experiment: Vasodilatory activity in Wistar rat endothelium-intact aorta assessed as reduction of acetylcholine-induced vasoconstriction at 100 uM in presence of L-Arg; type: functional, tissue-based; method in brief: as §1
Aorta [13] = experiment: Vasodilatory activity in Wistar rat endothelium-intact aorta assessed as reduction of acetylcholine-induced vasoconstriction at 100 uM in presence of ODQ; type: functional, tissue-based; method in brief: as §1
Aorta [14] = experiment: Vasodilatory activity in Wistar rat endothelium-intact aorta assessed as reduction of acetylcholine-induced vasoconstriction at 100 uM in presence of L-NAME; type: functional, tissue-based; method in brief: as §1
Aorta [15] = experiment: Vasodilatory activity in Wistar rat endothelium-intact aorta assessed as reduction of acetylcholine-induced vasoconstriction at 100 uM in presence of gamma-glutamyl transpeptidase; type: functional; design: scale not given: the % may be the effect or the level left
Method in brief: (§4)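 Aortic ring myograph (rat, 37 °C, Krebs, precontracted). The glutamyl prodrug at 10 mM was preincubated with γ-GT (100 mU/5 mM gly-gly) for 1 h at 37 °C before addition to the bath at 100 μM. Hemoglobin (10 μM), where present, was used as NO scavenger.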

Aorta [16] = experiment: Vasodilatory activity in Wistar rat endothelium-intact aorta assessed as reduction of acetylcholine-induced vasoconstriction at 100 uM; type: functional, tissue-based; method in brief: as §1
Aorta [17] = experiment: Vasodilatory activity in Wistar rat endothelium-intact aorta assessed as reduction of acetylcholine-induced vasoconstriction at 100 uM in presence of gamma-glutamyl transpeptidase and oxyhemoglobin; type: functional, tissue-based; method in brief: as §4
Liver [18] = experiment: Induction of NOx production in Wistar rat liver homogenates at 100 uM after 1 hr by Griess test in presence of gamma-glutamyl transpeptidase; type: functional, tissue-based
Rattus norvegicus [19] = species on record: Rattus norvegicus; experiment: Induction of NOx production in Wistar rat renal medullar homogenates at 100 uM after 1 hr by Griess test in presence of gamma-glutamyl transpeptidase; type: functional, tissue-based; details: Renal medulla
[20] = Induction of xanthine/xanthine oxidase-mediated NOx production at 100 uM after 1 hr by Griess test in presence of gamma-glutamyl transpeptidase; type: physicochemical
Rattus norvegicus [21] = species on record: Rattus norvegicus; experiment: Induction of NOx production in Wistar rat renal cortex homogenates at 100 uM after 1 hr by Griess test in presence of gamma-glutamyl transpeptidase; type: functional, tissue-based
Kidney [22] = experiment: Vasodilatory activity in Wistar rat isolated perfused rat kidney model in presence of gamma-glutamyl transpeptidase; type: functional, tissue-based
Method in brief: (§5)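 Isolated perfused kidney from a pentobarbital-anaesthetized (i.p.) male Wistar rat, perfused at 10 mL/min with perfusion pressure read via a side-port transducer. After 20 min equilibration, pressure was raised to 120−140 mmHg with phenylephrine (0.3 μM increments). Compound was added cumulatively to the perfusate (1 μM to 1 mM).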

Kidney [23] = experiment: Prodrug activation in Wistar rat kidney homogenates assessed as formation of N-(4-Phenylethyl)-N'-hydroxyguanidine Hydrochloride at 1 to 100 uM; type: tissue-based; details: tissue homogenate, TDE = time-dependent effect
Method in brief: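 Prodrug at 1, 10 or 100 μM was incubated with freshly pooled (n = 3) male Wistar rat kidney homogenate. Samples were taken every 15 min over 45 min, and the parent NHG was quantified by positive-ion LC-MS/MS on a C18 column with 0.1% formic acid in 95% water/5% acetonitrile. Total protein was determined by Lowry assay.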

Kidney [24] = experiment: Prodrug activation in Wistar rat kidney homogenates assessed as formation of N-(4-Phenylethyl)-N'-hydroxyguanidine Hydrochloride after 10 to 40 mins; type: tissue-based; details: tissue homogenate
Kidney [25] = experiment: Vasodilatory activity in Wistar rat isolated perfused rat kidney model at 250 uM in presence of gamma-glutamyl transpeptidase; type: functional, tissue-based; method in brief: as §5

## COc1cccc(CCN/C(N)=N/O)c1.Cl
Aorta [1]
  EC50: 3.98 µM
Aorta [2]
  Activity: 9%

## CN(CCCC(=O)O)C(N)=O
Rattus norvegicus [3]
  Activity: Active
Rattus norvegicus [4]
  Activity: Active
Liver [5]
  Activity: 1 µM
Liver [6]
  Activity: Active
Rattus norvegicus [7]
  Activity: 1 µM
Aorta [1]
  pEC50: inactive
[8]
  Activity: Active
[9]
  Activity: Not Active
Rattus norvegicus [10]
  Activity: 1 µM

## Cl.N/C(=N\O)NCCc1ccccc1
Aorta [11]
  Activity: inactive
Aorta [12]
  Activity: inactive
Aorta [1]
  EC50: 25.1 µM
Aorta [13]
  Activity: inactive
Aorta [2]
  Activity: 75%
Aorta [14]
  Activity: inactive

## Cl.N/C(=N\O)NCCCc1ccccc1
Aorta [1]
  EC50: 15.8 µM
Aorta [2]
  Activity: 68%

## Cl.N/C(=N\O)NCCc1cccc2ccccc12
Aorta [1]
  EC50: 50.1 µM
Aorta [2]
  Activity: 1%

## N/C(=N\O)NCCc1ccc(O)cc1
Aorta [1]
  EC50: 63.1 µM

## CN(CCCC(=O)O)/C(=N\O)NC(=O)CC[C@H](N)C(=O)O
Aorta [15]
  Activity: 18%
Aorta [16]
  Activity: inactive
Aorta [17]
  Activity: inactive

## COc1ccccc1CCN/C(N)=N/O.Cl
Aorta [1]
  EC50: 20 µM
Aorta [2]
  Activity: 14%

## Cl.N=C(NO)NCc1ccccc1
Aorta [1]
  EC50: 12.6 µM
Aorta [2]
  Activity: 37%

## CN(CCCC(=O)O)/C(N)=N/O
Liver [5]
  Activity: 1 µM
Aorta [16]
  Activity: Active
Rattus norvegicus [7]
  Activity: 1 µM
[9]
  Activity: Active
Rattus norvegicus [10]
  Activity: 1 µM
Aorta [14]
  Activity: inactive

## Cc1ccc(CCN/C(N)=N/O)cc1.Cl
Aorta [1]
  EC50: 12.6 µM
Aorta [2]
  Activity: 35%

## CCCCN/C(N)=N/O.Cl
Aorta [1]
  EC50: 31.6 µM
Aorta [2]
  Activity: 100%

## Cl.N/C(=N\O)NCCc1ccc(Cl)cc1
Aorta [1]
  EC50: 100 µM
Aorta [2]
  Activity: 11%

## Cl.N/C(=N\O)NCCCCc1ccccc1
Aorta [1]
  EC50: 631 µM
Aorta [2]
  Activity: 28%

## Cl.N/C(=N\O)NCCc1ccc(F)cc1
Aorta [1]
  EC50: 63.1 µM
Aorta [2]
  Activity: 11%

## N=C(NO)NCCC[C@H](N)C(=O)O
Rattus norvegicus [3]
  Activity: inactive
Rattus norvegicus [4]
  Activity: inactive
Liver [5]
  Activity: 5 µM
Aorta [16]
  Activity: Active
Liver [18]
  Activity: inactive
Rattus norvegicus [19]
  Activity: inactive
Liver [6]
  Activity: inactive
Aorta [11]
  Activity: inactive
Rattus norvegicus [7]
  Activity: 5 µM
[20]
  Activity: Not Active
Aorta [12]
  Activity: inactive
[8]
  Activity: Not Active
Rattus norvegicus [21]
  Activity: inactive
[9]
  Activity: 5 µM
Aorta [13]
  Activity: inactive
Rattus norvegicus [10]
  Activity: 5 µM
Aorta [14]
  Activity: inactive

## N/C(=N\OCc1ccc(NC(=O)CC[C@H](N)C(=O)O)cc1)NCCc1ccccc1
Aorta [15]
  Activity: Active
Aorta [16]
  Activity: Active
Kidney [22]
  EC50: 50 µM
Kidney [23]
  Drug metabolism: tde
Kidney [24]
  Drug metabolism: Dose-dependent effect
Aorta [2]
  Activity: Active

## Cl.N/C(=N\O)NCCc1ccc(Br)cc1
Aorta [1]
  EC50: 15.8 µM
Aorta [2]
  Activity: 34%

## N[C@@H](CCC(=O)NCCCC(=O)N/C(=N\OC(=O)CCCNC(=O)CC[C@H](N)C(=O)O)NCCc1ccccc1)C(=O)O
Kidney [25]
  Activity: inactive

## CN(CCCC(=O)O)c1noc(CC[C@H](N)C(=O)O)n1
Aorta [15]
  Activity: inactive
Aorta [16]
  Activity: inactive

## COc1ccc(CCN/C(N)=N/O)cc1.Cl
Aorta [1]
  EC50: 50.1 µM
Aorta [2]
  Activity: 40%
